From ChEMBL document CHEMBL5236549, “Discovery of 2-Sulfinyl-Diazabicyclooctane Derivatives, Potential Oral β-Lactamase Inhibitors for Infections Caused by Serine β-Lactamase-Producing Enterobacterales” (J Med Chem, 2021)

Key:
[1] = Cmax in rat at 5 mg/kg,po by LC/MS/MS analysis; format: ADME, organism-based; set-up: dose 5 mg/kg, route po; conditions: in vivo
Procedure, shortened: (§1)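 Plasma of the parent acid measured by LC/MS/MS (methanol precipitation, positive ESI, external standard); oral values follow prodrug dosing (rat fed, dog and monkey fasted). AUC from 0 h to last time point by linear trapezoid; F from oral AUC versus iv AUC of the parent. N = 2 (rat, dog), N = 3 (monkey, mouse).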

[2] = Oral bioavailability in monkey at 10 mg/kg by LC/MS/MS analysis; format: ADME, organism-based, Macaca mulatta; conditions: rhesus monkey, in vivo; procedure, shortened: as §1
[3] = Stability of the compound in phosphate buffer at pH 7.0 assessed as parent compound remaining at 40 degreeC measured after 16 hrs; format: physicochemical; conditions: read-out: Stability
Procedure, shortened: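 Compound held in pH 7.0 phosphate buffer at 40 °C for 16 h; amount remaining reported as %.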

[4] = AUC in mouse at 10 mg/kg,po by LC/MS/MS analysis; format: ADME, organism-based; set-up: dose 10 mg/kg, route po; conditions: in vivo; procedure, shortened: as §1
[5] = Cmax in dog at 10 mg/kg,po by LC/MS/MS analysis; format: ADME, organism-based, Canis lupus familiaris; set-up: dose 10 mg/kg, route po; conditions: in vivo; procedure, shortened: as §1
Klebsiella pneumoniae [6] = experiment: Antibacterial activity in ICR mouse infected with Klebsiella pneumoniae SR08667 assessed as reduction in bacterial colony forming units at 30 mg/kg,po administered upto 48 hrs after infection in presence of CTB; format: functional
Procedure, shortened: (§2)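 Urinary tract infection model in 5-week-old female ICR mice, N = 5 per arm. 1.2 × 10⁶ CFU given transurethrally, urethra tied for 4 h. Oral dosing at 4, 8, 28 and 32 h post-infection in 0.5% methylcellulose: ceftibuten 30 mg/kg alone, ceftibuten 10 mg/kg plus prodrug 3, 10 or 30 mg/kg, or both at 30 mg/kg. Kidneys homogenized at 4 or 48 h and plated on modified Drigalski agar. Read-out is change in log CFU/kidney versus untreated controls at treatment start.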

[7] = Oral bioavailability in dog at 10 mg/kg by LC/MS/MS analysis; format: ADME, organism-based, Canis lupus familiaris; conditions: in vivo; procedure, shortened: as §1
[8] = Cmax in mouse at 100 mg/kg,po by LC/MS/MS analysis; format: ADME, organism-based; set-up: dose 100 mg/kg, route po; conditions: in vivo; procedure, shortened: as §1
[9] = AUC in rat at 5 mg/kg,po by LC/MS/MS analysis; format: ADME, organism-based; set-up: dose 5 mg/kg, route po; conditions: in vivo; procedure, shortened: as §1
[10] = Oral bioavailability in mouse at 30 mg/kg by LC/MS/MS analysis; format: ADME, organism-based; conditions: in vivo; procedure, shortened: as §1
[11] = AUC in monkey at 10 mg/kg,po by LC/MS/MS analysis; format: ADME, organism-based, Macaca mulatta; set-up: dose 10 mg/kg, route po; conditions: rhesus monkey, in vivo; procedure, shortened: as §1
[12] = Tmax in dog at 10 mg/kg,po by LC/MS/MS analysis; format: ADME, organism-based, Canis lupus familiaris; conditions: in vivo
[13] = Cmax in mouse at 30 mg/kg,po by LC/MS/MS analysis; format: ADME, organism-based; set-up: dose 30 mg/kg, route po; conditions: in vivo; procedure, shortened: as §1
[14] = Tmax in monkey at 10 mg/kg,po by LC/MS/MS analysis; format: ADME, organism-based, Macaca mulatta; conditions: rhesus monkey, in vivo
[15] = Oral bioavailability in rat at 5 mg/kg by LC/MS/MS analysis; format: ADME, organism-based; conditions: in vivo; procedure, shortened: as §1
[16] = Toxicity in rat at 600 mg/kg,po administered for two weeks; format: organism-based; conditions: in vivo
Procedure, shortened: (§3)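 Two-week rat toxicology study with daily oral dosing of prodrug; NOAEL and lethal dose established.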

[17] = Oral bioavailability in mouse at 100 mg/kg by LC/MS/MS analysis; format: ADME, organism-based; conditions: in vivo; procedure, shortened: as §1
[18] = Oral bioavailability in mouse at 10 mg/kg by LC/MS/MS analysis; format: ADME, organism-based; conditions: in vivo; procedure, shortened: as §1
[19] = AUC in mouse at 100 mg/kg,po by LC/MS/MS analysis; format: ADME, organism-based; set-up: dose 100 mg/kg, route po; conditions: in vivo; procedure, shortened: as §1
Klebsiella pneumoniae [20] = experiment: Antibacterial activity in ICR mouse infected with Klebsiella pneumoniae SR08667 assessed as reduction in bacterial colony forming units at 10 mg/kg,po administered upto 48 hrs after infection in presence of CTB; format: functional; procedure, shortened: as §2
[21] = Cmax in monkey at 10 mg/kg,po by LC/MS/MS analysis; format: ADME, organism-based, Macaca mulatta; set-up: dose 10 mg/kg, route po; conditions: rhesus monkey, in vivo; procedure, shortened: as §1
[22] = AUC in mouse at 30 mg/kg,po by LC/MS/MS analysis; format: ADME, organism-based; set-up: dose 30 mg/kg, route po; conditions: in vivo; procedure, shortened: as §1
[23] = Cmax in mouse at 10 mg/kg,po by LC/MS/MS analysis; format: ADME, organism-based; set-up: dose 10 mg/kg, route po; conditions: in vivo; procedure, shortened: as §1
[24] = Toxicity in rat at > 2000 mg/kg,po administered for two weeks; format: organism-based; conditions: in vivo; procedure, shortened: as §3
[25] = Tmax in rat at 5 mg/kg,po by LC/MS/MS analysis; format: ADME, organism-based; conditions: in vivo
[26] = AUC in dog at 10 mg/kg,po by LC/MS/MS analysis; format: ADME, organism-based, Canis lupus familiaris; set-up: dose 10 mg/kg, route po; conditions: in vivo; procedure, shortened: as §1

| Structure (SMILES) | Cmax [1] | bioavailability [2] | remaining at 16 h [3] | Cmax [5] | bioavailability [7] | AUC [9] | AUC [11] | Tmax [12] | Tmax [14] | bioavailability [15] | Cmax [21] | Tmax [25] | AUC [26] | further results |
| --- | --- | --- | --- | --- | --- | --- | --- | --- | --- | --- | --- | --- | --- | --- |
| C[S@@+]([O-])[C@@H]1CC[C@@H]2CN1C(=O)N2O[C@H](F)C(=O)OC1CCCCC1 | 620 ng/mL | 54.8% | 56% | 15800 ng/mL | 106% | 1170 ng·h/mL | 15200 ng·h/mL | 60 min | 60 min | 37.8% | 7940 ng/mL | 30 min | 41200 ng·h/mL | AUC [4]: 3900 ng·h/mL; Activity (Klebsiella pneumoniae [6]): >1 log10CFU; Cmax [8]: 52000 ng/mL; bioavailability [10]: 122%; Cmax [13]: 21400 ng/mL; Activity [16]: Non-Toxic; bioavailability [17]: 102%; bioavailability [18]: 80%; AUC [19]: 50200 ng·h/mL; Activity (Klebsiella pneumoniae [20]): >0.5 log10CFU; AUC [22]: 18100 ng·h/mL; Cmax [23]: 5600 ng/mL; Activity [24]: Non-Toxic |
| CC(C)OC(=O)[C@@H](F)ON1C(=O)N2C[C@H]1CC[C@H]2[S@@+](C)[O-] | 1700 ng/mL | 25.5% | 56% | 7390 ng/mL | 48.1% | 2090 ng·h/mL | 7060 ng·h/mL | 48 min | 60 min | 67.6% | 4380 ng/mL | 30 min | 18400 ng·h/mL | – |
